According to ChEMBL document CHEMBL4613263, “Optimization of Tetrahydroindazoles as Inhibitors of Human Dihydroorotate Dehydrogenase and Evaluation of Their Activity and In Vitro Metabolic Stability” (J Med Chem, 2020):
pIC50: −log10 of the molar value. Converted amounts (≈) assume the structure as drawn. The source made the active and inactive calls. The calls are words filed in the database; no cut-off is given here.

Tests used:
[1] = Antiproliferative activity against human ARN8 cells assessed as reduction in cell viability incubated for 72 hrs by SRB assay; format: functional, cell-based; conditions: for pIC50: Homo sapiens, ARN8, 72 h, read-out: IC50
[2] = Metabolic stability in human liver microsomes assessed as half life at 1 uM incubated for 60 mins by LC-MS/MS analysis; format: ADME, Microsome; conditions: for half-life at 1 µM: liver microsomes
Procedure, shortened: (§1)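 Compound at 1 µM with 1.0 mg/mL human or mouse liver microsomes in 50 mM potassium phosphate pH 7.4, preincubated 5 min at 37 °C. Started with 1 mM NADPH (or blank buffer). Quenched with cold acetonitrile containing glipizide at 0, 5, 15, 30, 60 min. Parent loss tracked by LC-MS/MS in MRM mode; t½ = 0.693/k from slope of peak-area ratio versus time.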

[3] = Cytotoxicity against human HNDF cells assessed as reduction in cell viability incubated for 72 hrs by SRB assay; format: cell-based; conditions: for pIC50: Homo sapiens, 72 h, read-out: IC50
Procedure, shortened: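 Human normal dermal fibroblasts seeded at 15×10^2 per well and left 24 h, then exposed to compound for 72 h with 0.1% DMSO final. Cells fixed with TCA at 4 °C for 1 h, stained with SRB, solubilized in 10 mM Tris and read at 490 nm. Values normalized to DMSO control. Tabulated means come only from experiments where IC50 fell below 10 000 nM.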

[4] = Metabolic stability in CD-1 mouse liver microsomes assessed as half life at 1 uM incubated for 60 mins by LC-MS/MS analysis; format: ADME, Microsome; conditions: for half-life at 1 µM: CD-1, mouse, liver microsomes; procedure, shortened: as §1
[5] = Cytotoxicity against human HNDF cells assessed as reduction in cell viability incubated with compound at higher concentration for 72 hrs in presence of 100 uM […], uridine by SRB assay; format: cell-based
Procedure, shortened: (§2)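 Normal dermal fibroblasts seeded at 15×10^2 per well and left 24 h, then treated 72 h in medium with 0.1% DMSO final plus 100 µM uridine. Fixed with TCA, stained with 0.4% SRB, dye dissolved in Tris and read at 490 nm. Growth/viability given as % of DMSO control; mean ± SD of three technical replicates.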

Homo sapiens [6] = organism: Homo sapiens; assay: Antiproliferative activity against human ARN8 cells assessed as reduction in cell viability at 0.005 to 10 uM incubated for 72 hrs in presence of 100 uM […], uridine by SRB assay; format: functional, cell-based
Homo sapiens [7] = organism: Homo sapiens; assay: Antiproliferative activity against human ARN8 cells assessed as reduction in cell viability incubated with compound at higher concentration for 72 hrs in presence of 100 uM […], uridine by SRB assay; format: functional, cell-based
[8] = Cytotoxicity against human HNDF cells assessed as reduction in cell viability incubated for 72 hrs in presence of 100 uM […], uridine by SRB assay; format: cell-based; procedure, shortened: as §2
[9] = molecular target: T1, Dihydroorotate dehydrogenase (quinone), mitochondrial (Homo sapiens, UniProt Q02127); assay: Inhibition of DHODH in human ARN8 cells assessed as activation of p53-dependent transcription at 0.05 to 10 uM incubated for 16 hrs by CPRG assay; format: cell-based
Procedure, shortened: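 ARN8 cells carrying the RGCΔFos-LacZ p53 reporter seeded at 2×10^4 per well and left 24 h, then treated 16 h (0.1% DMSO final, ±100 µM uridine). Cells washed, lysed and frozen at −20 °C for at least 2 h. β-galactosidase measured with CPRG substrate at pH 7.5, read at 590 nm after 24 h. Result is fold change vs DMSO; mean ± SD of three technical replicates.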

[10] = molecular target: T1, Dihydroorotate dehydrogenase (quinone), mitochondrial; assay: Inhibition of recombinant human N-terminal His-tagged DHODH (31 to 395 residues) expressed in Escherichia coli expression system using dihydroorotic acid as substrate by DCIP assay
[11] = molecular target: T1, Dihydroorotate dehydrogenase (quinone), mitochondrial; assay: Inhibition of recombinant human DHODH using dihydroorotic acid as substrate measured for 68 mins by DCIP based colorimetric assay
[12] = Kinetic aqueous solubility of compound in Prima HT solution at pH 7.4 incubated for 4 hrs by UV-spectrophotometry; format: physicochemical; conditions: read-out: Kinetic_solubility
Procedure, shortened: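 20 mM DMSO stocks diluted 100× into Prima HT buffer at pH 7.4 and shaken 4 h at rt. Samples filtered through 0.22 µm, mixed 1:1 with isopropanol and scanned by UV from 190–400 nm against stock reference standards.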

[13] = molecular target: DNA topoisomerase 2-alpha (Homo sapiens) (UniProt P11388); conditions: 20 uM
[14] = molecular target: DNA topoisomerase 2-alpha (Homo sapiens) (UniProt P11388); conditions: 20 uM; remark: listed apart in the source
[15] = molecular target: DNA topoisomerase 2-alpha (Homo sapiens) (UniProt P11388); conditions: 20 uM; remark: listed apart in the source
[16] = molecular target: DNA topoisomerase 2-alpha (Homo sapiens) (UniProt P11388); conditions: 20 uM; remark: listed apart in the source
[17] = molecular target: DNA topoisomerase 2-alpha (Homo sapiens) (UniProt P11388); conditions: 20 uM; remark: listed apart in the source
[18] = molecular target: T1, Dihydroorotate dehydrogenase (quinone), mitochondrial; assay: Inhibition of DHOH in human ARN8 cells assessed as gammaH2AX level at 20 uM incubated for 1 hr in presence of pan-caspase inhibitor, Z-VAD-FMK by Western blot analysis; format: cell-based
Procedure, shortened: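 ARN8 cells treated 24 h at 20 nM, with 20 µM Z-VAD-FMK or vehicle added 4.5 h before harvest. Etoposide arm was 20 µM for 1 h alongside Z-VAD-FMK. Lysates normalized for protein and analysed by western blot for p53, p-Ser15 p53, γ-H2AX, H2AX and cleaved PARP (85 kDa) against stain-free total-protein loading.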

[19] = molecular target: DNA topoisomerase 2-alpha (Homo sapiens) (UniProt P11388); conditions: 20 uM; remark: listed apart in the source
[20] = Drug metabolism in CD-1 mouse liver microsomes assessed as hydroxylation-mediated M1 metabolite with m/z as 397.1 formation by measuring retention time at 10 uM incubated for 60 mins by LC-MS/MS analysis; format: ADME, Microsome; conditions: 1 h
Procedure, shortened: (§3)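 10 µM compound in 100 mM phosphate pH 7.4 with pooled female CD-1 mouse liver microsomes and NADPH, at 37 °C for 0, 10, 20, 40 and 60 min. Stopped with equal-volume cold acetonitrile, then centrifuged, dried and reconstituted. Metabolites and parent resolved on C18 UHPLC with ion-trap MS. Each peak reported as % of total (metabolite + parent) area.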

[21] = Drug metabolism in CD-1 mouse liver microsomes assessed as hydroxylation-mediated M2 metabolite with m/z as 397.1 formation by measuring retention time at 10 uM incubated for 60 mins by LC-MS/MS analysis; format: ADME, Microsome; conditions: 1 h; procedure, shortened: as §3
[22] = Drug metabolism in CD-1 mouse liver microsomes assessed as disappearance of parent compound by measuring parent compound retention time at 10 uM incubated for 60 mins by LC-MS/MS analysis; format: ADME, Microsome; conditions: 1 h; procedure, shortened: as §3

Chain of DNA topoisomerase 2-alpha (Homo sapiens) (P11388 whole entry): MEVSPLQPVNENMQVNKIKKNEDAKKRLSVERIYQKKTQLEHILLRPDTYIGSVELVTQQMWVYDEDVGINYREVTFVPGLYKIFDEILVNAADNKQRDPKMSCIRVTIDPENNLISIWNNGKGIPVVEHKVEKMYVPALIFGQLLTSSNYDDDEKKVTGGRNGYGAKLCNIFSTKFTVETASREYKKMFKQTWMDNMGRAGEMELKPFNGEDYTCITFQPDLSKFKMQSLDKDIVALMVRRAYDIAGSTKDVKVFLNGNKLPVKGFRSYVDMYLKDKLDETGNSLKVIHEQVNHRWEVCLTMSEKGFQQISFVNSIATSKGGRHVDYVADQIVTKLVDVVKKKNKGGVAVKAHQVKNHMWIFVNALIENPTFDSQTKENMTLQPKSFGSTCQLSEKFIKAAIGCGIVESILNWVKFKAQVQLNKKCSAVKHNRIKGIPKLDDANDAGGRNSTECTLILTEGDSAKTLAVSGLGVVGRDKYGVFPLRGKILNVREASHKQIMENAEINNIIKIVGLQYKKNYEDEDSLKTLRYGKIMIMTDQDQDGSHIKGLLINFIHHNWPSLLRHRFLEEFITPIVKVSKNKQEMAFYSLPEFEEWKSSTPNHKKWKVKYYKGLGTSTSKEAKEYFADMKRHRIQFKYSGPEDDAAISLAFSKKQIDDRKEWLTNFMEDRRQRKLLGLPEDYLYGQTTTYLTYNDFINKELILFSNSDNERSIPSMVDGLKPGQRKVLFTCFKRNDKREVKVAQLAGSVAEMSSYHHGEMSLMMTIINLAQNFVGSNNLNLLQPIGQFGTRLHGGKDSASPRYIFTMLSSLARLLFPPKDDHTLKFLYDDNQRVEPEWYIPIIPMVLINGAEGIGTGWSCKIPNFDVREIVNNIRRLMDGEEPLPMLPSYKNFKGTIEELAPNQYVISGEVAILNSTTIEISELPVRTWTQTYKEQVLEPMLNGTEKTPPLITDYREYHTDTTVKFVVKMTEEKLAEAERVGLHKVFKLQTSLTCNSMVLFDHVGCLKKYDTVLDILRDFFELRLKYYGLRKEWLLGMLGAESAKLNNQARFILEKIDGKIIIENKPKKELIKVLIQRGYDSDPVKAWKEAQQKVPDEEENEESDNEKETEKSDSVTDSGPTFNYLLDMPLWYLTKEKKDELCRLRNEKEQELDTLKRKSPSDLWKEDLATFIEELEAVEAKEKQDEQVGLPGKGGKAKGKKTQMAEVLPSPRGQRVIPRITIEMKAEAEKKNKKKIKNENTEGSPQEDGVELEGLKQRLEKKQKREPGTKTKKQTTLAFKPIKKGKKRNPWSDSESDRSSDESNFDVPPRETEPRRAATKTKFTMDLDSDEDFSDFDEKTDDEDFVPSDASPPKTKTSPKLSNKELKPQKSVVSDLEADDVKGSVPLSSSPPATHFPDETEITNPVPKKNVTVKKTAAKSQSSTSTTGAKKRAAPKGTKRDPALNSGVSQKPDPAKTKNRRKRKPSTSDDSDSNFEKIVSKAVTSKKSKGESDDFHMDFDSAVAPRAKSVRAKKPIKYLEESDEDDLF
T1 sequence (Q02127 whole entry): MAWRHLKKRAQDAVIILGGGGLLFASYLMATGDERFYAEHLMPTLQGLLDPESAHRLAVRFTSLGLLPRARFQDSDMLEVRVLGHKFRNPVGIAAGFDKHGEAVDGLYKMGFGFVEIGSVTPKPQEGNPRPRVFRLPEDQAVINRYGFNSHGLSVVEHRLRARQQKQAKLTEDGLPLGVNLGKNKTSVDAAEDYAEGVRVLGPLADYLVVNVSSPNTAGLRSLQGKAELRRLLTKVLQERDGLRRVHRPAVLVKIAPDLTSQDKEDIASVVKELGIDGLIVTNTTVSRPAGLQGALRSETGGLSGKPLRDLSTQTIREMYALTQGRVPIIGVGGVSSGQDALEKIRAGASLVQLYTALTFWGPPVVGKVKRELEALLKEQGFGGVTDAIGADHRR

O=C(N[C@@H]1CCCc2c1cnn2-c1ccccc1F)c1ccccn1 showed a pIC50 [1] of 6.03, a half-life at 1 µM [2] greater than 60 min and a pIC50 [3] of less than 5.00. It also gave a half-life at 1 µM [4] of 1 min.
Work on O=C(NC1CCCc2c1cnn2-c1ccccc1)c1noc2c1CCCC2 (racemic) yielded a pIC50 [1] of 6.37 and a pIC50 [3] of 5.15.
In the case of Cc1cccc(-n2ncc3c2CCCC3NC(=O)c2noc3c2CCCC3)c1C (racemic), the pIC50 [1] was 7.64, the Activity [5] was “Non-Toxic” and the Activity (Homo sapiens [6]) was “inactive”. For the same compound, the inhibition (Homo sapiens [7]) was “Active”, the Activity [8] was “Toxic” and the pIC50 [3] was 5.11.
With O=C(N[C@H]1CCCc2c1cnn2-c1ccccc1F)c1onc2c1CCCC2 the IC50 [1] was “Not Active”, the inhibition [9] was “inactive” and the pIC50 [10] was 5.19. For the same compound, the IC50 [3] was “Not Active”.
Compound O=C(NC1CCCc2c1cnn2-c1ccccc1F)c1onc2c1CCCC2 (racemic) has a pIC50 [1] of 6.66 and a pIC50 [3] of 5.05.
With COC(=O)c1ccc(C(=O)NC2CCCc3c2cnn3-c2ccccc2F)nc1 (racemic) the pIC50 [11] was less than 5.00.
For Cc1ccnc(C(=O)N[C@@H]2CCCc3c2cnn3-c2ccccc2C)c1, the pIC50 [1] was 7.21, the Activity (Homo sapiens [6]) was “inactive” and the half-life at 1 µM [2] was greater than 60 min. For the same compound, the solubility kinetic at 4 h [12] was 110 µM (≈ 38.1 µg/mL), the Activity [8] was “Toxic” and the pIC50 [3] was less than 5.00. The half-life at 1 µM [4] was 10 min.
In the case of Cc1cccc(-n2ncc3c2CCCC3NC(=O)c2noc3c2CCCC3)c1 (racemic), the pIC50 [1] was 6.77 and the pIC50 [3] was 5.10.
For Cc1ccc(F)c(-n2ncc3c2CCC[C@H]3NC(=O)c2onc3c2CCCC3)c1, the pIC50 [1] was 6.70 and the pIC50 [3] was 5.17.
Compound Cc1ccccc1-n1ncc2c1CCC[C@H]2NC(=O)c1onc2c1CCCC2 has a pIC50 [1] of 7.14 and a pIC50 [3] of less than 5.00.
With COc1cc([C@@H]2c3cc4c(cc3[C@@H](O[C@@H]3O[C@@H]5CO[C@@H](C)O[C@H]5[C@H](O)[C@H]3O)[C@H]3COC(=O)[C@H]23)OCO4)cc(OC)c1O the inhibition [13] was “Active”, the inhibition [14] was “Active” and the inhibition [15] was “Active”. The inhibition [16] was “Active”, the inhibition [17] was “Active” and the inhibition [18] was “Active”. For the same compound, the inhibition [19] was “Active”.
Compound O=C(N[C@@H]1CCCc2c1cnn2-c1ccccc1F)c1onc2c1CCCC2 has a pIC50 [1] of 6.80, a Retention_time [20] of 4.1 min and a half-life at 1 µM [2] of 85 min. The inhibition [9] was “Active”, the solubility kinetic at 4 h [12] was 15 µM (≈ 5.71 µg/mL) and the Retention_time [21] was 4.3 min. The pIC50 [3] was less than 5.00, the half-life at 1 µM [4] was 8 min and the Retention_time [22] was 5.3 min.
For O=C(NC1CCCc2c1cnn2-c1ccccc1F)c1ccccn1 (racemic), the pIC50 [1] was 5.27 and the pIC50 [3] was less than 5.00.
In the case of Cc1ccccc1-n1ncc2c1CCCC2NC(=O)c1noc2c1CCCC2 (racemic), the pIC50 [1] was 7.82, the Activity [5] was “Non-Toxic” and the Activity (Homo sapiens [6]) was “inactive”. The inhibition (Homo sapiens [7]) was “Active”, the Activity [8] was “Toxic” and the pIC50 [3] was 5.07.
With O=C(N[C@@H]1CCCc2c1cnn2-c1ccccc1F)c1ncccn1 the IC50 [1] was “Not Active” and the IC50 [3] was “Not Active”.
With O=C(NC1CCCc2c1cnn2-c1ccccc1F)c1ccccc1 (racemic) the IC50 [1] was “Not Active” and the IC50 [3] was “Not Active”.
With O=C(N[C@@H]1CCCc2c1cnn2-c1ccccc1F)c1cc(C(F)(F)F)ccn1 the pIC50 [1] was 6.96, the Activity (Homo sapiens [6]) was “inactive” and the Stability ([2]; microsomes, 1 h, 1 µM) was “Stable”. For the same compound, the solubility kinetic at 4 h [12] was less than 5 µM, the Activity [8] was “Toxic” and the pIC50 [3] was less than 5.00. It also gave a half-life at 1 µM [4] of 54 min.
In the case of Cc1ccccc1-n1ncc2c1CCC[C@H]2NC(=O)c1noc2c1CCCC2, the pIC50 [1] was 7.85, the Activity [5] was “Non-Toxic” and the inhibition (Homo sapiens [7]) was “Active”. For the same compound, the half-life at 1 µM [2] was 23 min, the solubility kinetic at 4 h [12] was 10 µM (≈ 3.76 µg/mL) and the pIC50 [3] was less than 5.00. For the same compound, the half-life at 1 µM [4] was 6 min.
For O=C(N[C@H]1CCCc2c1cnn2-c1ccccc1F)c1noc2c1CCCC2, the IC50 [1] was “Not Active” and the IC50 [3] was “Not Active”.
With O=C(N[C@@H]1CCCc2c1cnn2-c1ccccc1F)c1noc2c1CCCC2 the pIC50 [1] was 7.10, the Activity (Homo sapiens [6]) was “inactive” and the pIC50 [3] was 5.00.
For O=C(N[C@@H]1CCCc2c1cnn2-c1ccccc1F)c1ncc2ccccn12, the pIC50 [1] was 7.42 and the pIC50 [3] was 5.03.
Compound Cc1c(-c2ccc(-c3ccccc3F)cc2)nc2ccc(F)cc2c1C(=O)O [BREQUINAR] has a pIC50 [1] of 6.40, a half-life at 1 µM [2] greater than 60 min and a solubility kinetic at 4 h [12] of 110 µM (≈ 41.3 µg/mL). The pIC50 [3] was less than 5.00 and the Stability ([4]; mouse, microsomes, 1 h, 1 µM) was “Stable”.
With O=C(N[C@H]1CCCc2c1cnn2-c1ccccc1F)c1ccccn1 the IC50 [1] was “Not Active” and the IC50 [3] was “Not Active”.
